# An excerpt weighted towards active compounds, which were near 2.8% of everything screened.
# CAL PDZ FP-1: untagged CAL PDZ binding inhibitors, primary screen, biochemical, fluorescence polarization, HTS. Golgi-associated PDZ and coiled-coil motif-containing protein (Homo sapiens), Q9HD26. purified CAL PDZ, TMR-peptide fluorescence polarization, 1 h. inhibition, % at 24.9 µM. 300,000 tested, 0.92% active. AID 602252, 2012;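 active = mean inhibition of at least 30% with at least half of replicates also reaching 30%; inconclusive = no clear call, values can overlap the other calls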;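 also: 0% = DMSO neutral control and 100% = excess unlabeled competitor peptide PRC23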
# SR-BI uptake up: activators of SR-BI mediated DiI-HDL uptake, primary screen, ldlA[mSR-BI] CHO cells, DiI fluorescence; 3 h; 100 = double the neutral-control signal; activation, % at 12.5 µM; 320,000 tested, 0.096% active; AID 504775, 2011;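 active = mean replicate activation of at least 60% and every replicate at or above 60%; inconclusive = mean or all-replicate condition met, but not both; inactive = mean below 60% and not all replicates reaching 60%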;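 also: 0% = median plate neutral-control signal and 100% = twice that signal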
#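 system = CHO ldlA[mSR-BI] cells, LDL receptor-null, SR-BI overexpressing | medium = Ham's F12 with 0.5% BSA, HEPES 25 mM, pH 7.4 | probe or stimulus = DiI-HDL 10 µg/mL | compound dosing = single-point compound dose | incubation = compound exposure 3 h, 37 °C | technique = DiI fluorescence, bottom read | read-out = cell-associated DiI fluorescence as measure of HDL uptake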
# CAL PDZ FP-2: CAL PDZ peptide-binding inhibitors, primary screen, biochemical, fluorescence polarization, Cer-tagged CAL PDZ, HTS; purified CAL PDZ, TMR-peptide fluorescence polarization, 1 h; AID 504414, 2011; inhibition, % at 20 µM; 330,000 tested, 0.02% active; Golgi-associated PDZ and coiled-coil motif-containing protein (Homo sapiens), Q9HD26;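 active = highest replicate inhibition of at least 40%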;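 also: plate controls were DMSO neutral control wells for no effect and unlabeled competitor peptide control wells for full effect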
#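 Test system: purified CerCALP PDZ construct; Compound dosing: one concentration, 20 µM compound; Also added: TMR-labelled reporter peptide T*-PRC34 bound in PDZ groove; Read-out: inhibition from polarization loss; Controls: unlabelled peptide and DMSO controls; Signal: FP readout, S and P plane fluorescence; Incubation: 1 h at RT.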
# dFosB act-1: activators of delta FosB homodimer, primary screen, biochemical, fluorescence polarization, TAMRA-CDK5 oligo, single point. Protein FosB (Mus musculus), P13346. purified delta FosB; percent of positive-control signal above neutral wells. activation, % at 25 µM. 340,000 tested, 0.99% active. AID 493131, 2011;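 active = mean activation above about 17%, with every replicate also reaching it, limit read from the data, passing the limit was not always enough; inconclusive = only one of the two conditions met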
# SR-BI HDL uptake: inhibitors of SR-BI mediated HDL lipid uptake, primary screen, ldlA[mSR-BI] cells, fluorescence, single point; AID 488896, 2010; Scavenger receptor class B member 1 (Mus musculus), Q61009; inhibition, % at 12.5 µM; 320,000 tested, 0.96% active; ldlA[mSR-BI] CHO cells, DiI-HDL uptake fluorescence, 3 h;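 active = mean replicate inhibition of at least 70% and a set share of replicates each scoring 70 or more; inconclusive = meets just one of the two criteria; inactive = fails both criteria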;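 also: 0% = median of neutral control wells and 100% = median of positive control wells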
# Target sequence (Q61009 whole entry, looked up): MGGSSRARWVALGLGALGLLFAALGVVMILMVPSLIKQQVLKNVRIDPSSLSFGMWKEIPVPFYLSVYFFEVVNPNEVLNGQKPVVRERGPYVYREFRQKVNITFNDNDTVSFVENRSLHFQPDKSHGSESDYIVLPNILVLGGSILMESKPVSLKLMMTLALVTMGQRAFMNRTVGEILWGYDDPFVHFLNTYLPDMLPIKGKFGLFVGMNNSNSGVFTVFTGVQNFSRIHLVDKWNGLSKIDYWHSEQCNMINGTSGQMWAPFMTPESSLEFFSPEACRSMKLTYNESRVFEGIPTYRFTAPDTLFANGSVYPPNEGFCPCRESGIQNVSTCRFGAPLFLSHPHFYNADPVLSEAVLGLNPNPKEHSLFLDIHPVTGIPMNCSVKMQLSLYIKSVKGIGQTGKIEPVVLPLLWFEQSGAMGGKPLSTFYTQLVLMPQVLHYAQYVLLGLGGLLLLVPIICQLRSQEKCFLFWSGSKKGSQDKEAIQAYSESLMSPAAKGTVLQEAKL
# dFosB act-2: activators of mouse delta FosB DNA binding, confirmation, biochemical, fluorescence polarization, TAMRA-CDK5 oligo, cherry-picked samples. activation, % at 24.9 µM. 2,400 tested, under 10 active. shares compounds with dFosB act-1. purified delta FosB; normalised: neutral wells 0, positive control 100;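 active = highest replicate activation at or above 34% and every replicate reaching that threshold; inconclusive = meets only one of the two criteria; inactive = meets neither criterion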;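 also: higher polarization means more probe DNA bound by delta FosB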
# * hit, by the source's call; ? = inconclusive; · = not tested or not shown.
SMILES,CAL PDZ FP-1,SR-BI uptake up,CAL PDZ FP-2,dFosB act-1,SR-BI HDL uptake,dFosB act-2
CCN1C[C@@H]2[C@@H]3C(=O)N(Cc4ccccc4)C(=O)[C@@H]3[C@](C)(C1=O)N2C(=O)c1ccc(C(F)(F)F)cc1,-6,·,0,0,·,·
COc1ccc(C(=O)NC(=S)Nc2ccc(NC(=O)c3ccco3)cc2)cc1[N+](=O)[O-],-1,-1,-2,29*,1,0
O=C(COC(=O)c1cc(=O)[nH]c2ccccc12)Nc1nccs1,-5,31,0,?,-31,·
CCC1(c2ccccc2)NC(=O)N(CC(=O)NC2CCCC2)C1=O (stereo not drawn),-1,18,-2,-3,-18,·
O=C(Nc1ccc(Br)cn1)c1cccc(-c2cc3ccccc3oc2=O)c1,-2,20,-1,34*,-20,0
COc1ccc(C)cc1NC(=O)CCC(=O)Nc1nnc(C2CCCCC2)s1,-4,6,-3,40*,-6,-8
CCc1cc(C(=O)N2CCN(C(=O)c3ccco3)CC2)sc1C,-3,-6,0,3,6,·
Cc1[nH]c2ccccc2c1C(=O)CSc1nnc(C2CC2)o1,·,-32,0,-1,32,·
CN(c1ccc(OCC(=O)OCC(=O)c2c(N)n(C)c(=O)n(C)c2=O)cc1)S(=O)(=O)c1ccc2ccccc2c1,8,20,0,33*,-20,-1
CCOC(=O)c1cnc(SCC(=O)Nc2cc(C(F)(F)F)ccc2N2CCOCC2)nc1N,5,11,0,20*,-11,-1
NC(=O)c1c(NC(=O)Cn2nc(C(=O)O)c3ccccc3c2=O)sc2c1CCC2,-5,·,0,33*,·,2
CCCCc1cc(=O)oc2cc(OCC(=O)NC3CCN(Cc4ccccc4)CC3)ccc12,·,-21,-1,-19,21,·
COc1cccc(CNC(=O)C2CCC(CNc3nc(=S)[nH]c4ccccc34)CC2)c1 (stereo not drawn),0,-69,0,37*,69,2
CC(=O)NCc1ccc(S(=O)(=O)N2CCN(S(=O)(=O)c3ccc4ccccc4c3)CC2)cc1,-1,9,-2,49*,-9,3
CCc1ccc2nc(NC(=O)C3CCN(c4ncnc5sc(C)c(C)c45)CC3)sc2c1,28,-26,0,11,26,·
COc1ccc(C(=O)N/C=C/n2cnc3cc(C(F)(F)F)ccc32)cc1,-1,-8,-1,-1,8,·
COc1ccccc1N(C)S(=O)(=O)c1ccc(C(=O)OCC(=O)Nc2ccc(C(N)=O)cc2)cc1,-1,-15,-1,66*,15,2
CCOc1ccc(NC(=O)NNC(=O)c2cc3ccccc3cc2O)cc1,0,-81,-1,39*,81*,0
CC(=O)Nc1ccc(NC(=O)CCCCCN2C(=O)c3ccccc3C2=O)cc1,10,22,0,25*,-22,-1
Cc1ccc(C(=O)CSc2nnc(-c3snnc3C)n2C2CC2)cc1,·,-3,0,-3,3,·
O=C(N=c1ccn(-c2nc3ccccc3nc2NS(=O)(=O)c2ccc(Cl)cc2)cc1)c1cccs1,-4,·,-3,31*,·,3
O=C(CN1CCOCC1)Nc1ccc([N+](=O)[O-])cc1,-5,·,·,-4,·,·
COC(=O)c1ccc(NC(=O)CNC(=O)c2sc3ccccc3c2Cl)cc1,0,14,-1,53*,-14,3
Cc1ccc(NC(=O)Cn2nnc(C(=O)Nc3ccc(C)c(C)c3)c2N)cc1,-2,-8,-4,120*,8,-6
CN(C(=O)C1CCC(=O)N(C2CC2)C1)C1CCCCC1 (stereo not drawn),-3,8,-1,0,-8,·
SMILES,CAL PDZ FP-1,SR-BI uptake up,CAL PDZ FP-2,dFosB act-1,SR-BI HDL uptake,dFosB act-2
CCCCN(C(=O)c1cccc(S(=O)(=O)N(CC)c2ccccc2)c1)c1c(N)n(CC(C)C)c(=O)[nH]c1=O,-5,8,0,15,-8,·
COc1ccc(S(=O)(=O)N2CCC(C(=O)N[C@@H](C)C(=O)NC3CCCC3)CC2)cc1,0,19,-2,20*,-19,5
COc1cc(-c2cc(C(=O)Nc3cc(S(=O)(=O)N4CCOCC4)ccc3C)c3ccccc3n2)cc(OC)c1OC,1,-56,-3,44*,56,2
Cc1ccc(Cl)cc1NC(=O)CON=C(N)c1ccccc1,4,-3,-1,-1,3,·
COCc1cc(Sc2ccc(Cl)cc2)nc(-c2ccccc2)n1,·,-67,-1,-6,67,·
COc1ccc(OCC(O)CN2CCC(CN3C(=O)c4cccc5cccc(c45)C3=O)CC2)cc1 (stereo not drawn),0,-77,-1,45*,77*,2
NC(=O)C(=O)NN=C1C2CC3CC(C2)CC1C3,1,3,0,1,-3,·
O=C(/C=C/c1cccs1)c1ccco1,-5,12,0,-7,-12,·
Cc1ccc(OCCn2c(C)c(/C=N/n3cnnc3)c3ccccc32)cc1,-2,-31,-3,31*,31,5
COc1ccc(/C=N/NC(=O)c2ccc(COc3ccccc3Cl)o2)cc1,1,3,-3,28*,-3,8
COc1cccc(C(=O)NCc2nnc(SCC(=O)Nc3nccs3)n2-c2ccccc2)c1,·,2,0,28*,-2,3
O=C(Nc1ccc(S(=O)(=O)Nc2ccccn2)cc1)c1cccc(Cl)c1,-1,·,-3,-7,·,·
Cc1ccc(NC(=O)CCc2nnc3ccc(NCc4ccco4)nn23)cc1,-4,-20,-3,-10,20,·
Cc1ccc(OCC(=O)Oc2c(C)cccc2C)cc1C,-8,-12,0,-3,12,·
C[C@@H]1CN([C@@H](C)CO)C(=O)c2cccc(NC(=O)Nc3ccc(F)cc3)c2O[C@@H]1CN(C)Cc1ccc(Oc2ccccc2)cc1,-2,8,-1,43*,-8,0
O=C(Nc1ccc(Cl)cc1)c1cnc(-c2ccccc2)nc1-c1ccccc1,2,-54,-1,22*,54,1
CN(Cc1nccs1)C(=O)C1CCC(=O)N(CCCc2ccccc2)C1 (stereo not drawn),·,7,-1,-1,-7,·
CC(=O)Nc1ccc(/C=C/c2nc(-c3ccccc3O)n[nH]2)cc1,-8,-37,-3,24*,37,2
CC(=O)Nc1ccc(N2C(=O)c3ccc(C(=O)Nc4nnc(SCc5ccc(F)cc5)s4)cc3C2=O)cc1,-10,11,-4,56*,-11,2

# Screening results from PubChem BioAssay.
